According to ChEMBL document CHEMBL1129041, “Design of orally active dual inhibitors of neutral endopeptidase and angiotensin-converting enzyme with long duration of action” (J Med Chem, 1996):

Key:
[1] = target: T1, Angiotensin-converting enzyme (Rattus norvegicus, UniProt P47820); assay: In vitro inhibition of rat angiotensin I converting enzyme
T1 sequence (P47820 whole entry): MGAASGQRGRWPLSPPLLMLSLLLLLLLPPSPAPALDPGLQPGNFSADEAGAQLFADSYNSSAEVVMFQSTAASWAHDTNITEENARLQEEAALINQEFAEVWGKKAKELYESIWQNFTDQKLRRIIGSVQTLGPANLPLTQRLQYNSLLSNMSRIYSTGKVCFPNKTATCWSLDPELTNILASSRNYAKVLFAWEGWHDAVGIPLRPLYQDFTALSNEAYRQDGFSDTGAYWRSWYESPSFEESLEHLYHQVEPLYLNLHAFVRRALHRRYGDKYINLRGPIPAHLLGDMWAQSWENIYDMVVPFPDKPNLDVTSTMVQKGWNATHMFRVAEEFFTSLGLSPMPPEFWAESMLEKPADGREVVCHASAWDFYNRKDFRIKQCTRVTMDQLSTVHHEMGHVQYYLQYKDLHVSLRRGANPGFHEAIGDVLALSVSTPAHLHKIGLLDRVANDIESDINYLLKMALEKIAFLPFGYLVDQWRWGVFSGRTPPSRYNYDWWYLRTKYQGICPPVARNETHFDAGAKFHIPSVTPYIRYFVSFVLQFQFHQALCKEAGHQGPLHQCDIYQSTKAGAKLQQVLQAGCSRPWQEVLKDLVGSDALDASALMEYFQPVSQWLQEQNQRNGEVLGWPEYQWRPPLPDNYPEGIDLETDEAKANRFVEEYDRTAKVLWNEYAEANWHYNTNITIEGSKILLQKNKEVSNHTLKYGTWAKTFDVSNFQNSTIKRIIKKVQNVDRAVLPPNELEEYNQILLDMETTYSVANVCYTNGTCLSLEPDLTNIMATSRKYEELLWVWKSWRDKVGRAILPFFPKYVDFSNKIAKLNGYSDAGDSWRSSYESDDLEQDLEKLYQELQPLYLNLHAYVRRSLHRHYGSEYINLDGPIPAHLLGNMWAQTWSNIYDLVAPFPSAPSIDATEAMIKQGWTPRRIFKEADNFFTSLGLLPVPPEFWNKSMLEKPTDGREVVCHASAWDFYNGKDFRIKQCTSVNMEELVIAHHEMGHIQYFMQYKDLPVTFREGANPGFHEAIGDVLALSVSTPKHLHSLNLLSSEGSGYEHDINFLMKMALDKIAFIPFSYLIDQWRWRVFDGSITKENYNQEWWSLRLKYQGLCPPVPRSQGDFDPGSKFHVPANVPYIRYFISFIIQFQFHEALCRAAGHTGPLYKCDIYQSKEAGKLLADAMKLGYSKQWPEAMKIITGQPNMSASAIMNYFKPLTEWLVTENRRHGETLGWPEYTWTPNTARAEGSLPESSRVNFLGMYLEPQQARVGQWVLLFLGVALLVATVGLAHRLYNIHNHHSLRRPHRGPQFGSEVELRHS
Procedure, shortened: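 ACE purified from rat testis, 0.02 pmol/100 µL final, preincubated 15 min at 37 °C with varying inhibitor in 50 mM Tris-HCl pH 8.0. N-Cbz-Phe-His-Leu added to 0.05 mM final, 15 min; stopped with 2 M NaOH. His-Leu measured fluorimetrically (ex 365, em 495 nm) against a His-Leu calibration curve. IC50 is the mean ± SEM of three experiments in triplicate.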

Neprilysin = target: T2, Neprilysin (Oryctolagus cuniculus, UniProt P08049); assay: In vitro inhibition of neutral endopeptidase
T2 sequence (P08049 whole entry): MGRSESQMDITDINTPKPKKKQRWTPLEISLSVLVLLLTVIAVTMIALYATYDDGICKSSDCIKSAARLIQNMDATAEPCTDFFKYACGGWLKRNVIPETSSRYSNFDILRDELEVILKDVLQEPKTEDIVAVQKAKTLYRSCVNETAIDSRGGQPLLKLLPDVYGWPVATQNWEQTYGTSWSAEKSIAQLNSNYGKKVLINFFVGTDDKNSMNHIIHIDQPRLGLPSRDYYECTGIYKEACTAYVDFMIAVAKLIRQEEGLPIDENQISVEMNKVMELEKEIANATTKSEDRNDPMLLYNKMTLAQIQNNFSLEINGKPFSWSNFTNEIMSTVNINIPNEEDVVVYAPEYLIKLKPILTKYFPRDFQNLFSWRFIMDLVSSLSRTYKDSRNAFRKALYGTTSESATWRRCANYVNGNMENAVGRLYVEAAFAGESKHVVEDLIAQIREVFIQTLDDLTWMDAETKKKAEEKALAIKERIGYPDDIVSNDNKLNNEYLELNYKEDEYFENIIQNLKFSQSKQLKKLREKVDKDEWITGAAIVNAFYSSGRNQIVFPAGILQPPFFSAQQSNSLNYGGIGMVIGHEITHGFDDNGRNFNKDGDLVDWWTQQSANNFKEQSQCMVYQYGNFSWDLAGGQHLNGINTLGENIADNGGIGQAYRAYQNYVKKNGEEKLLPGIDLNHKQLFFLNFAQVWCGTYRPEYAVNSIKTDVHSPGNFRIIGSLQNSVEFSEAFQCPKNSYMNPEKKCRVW
Procedure, shortened: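 NEP purified from rabbit kidney, 1 pmol/100 µL final, preincubated 15 min at 25 °C with increasing inhibitor concentrations in 50 mM Tris-HCl pH 7.4. Substrate [3H]-D-Ala2-Leu-enkephalin at 20 nM final, 30 min; stopped with 0.5 M HCl. [3H]Tyr-D-Ala-Gly separated on polystyrene beads and counted by scintillation. IC50 is the mean ± SEM of three independent experiments run in triplicate.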

[2] = target: T3, Neprilysin (Mus musculus) (UniProt Q61391); assay: In vivo percent inhibition activity against kidney Neutral endopeptidase 2 hr after oral administration of a dose of 2.6 x 10e-5 mol/kg; assay type: organism-based
T3 sequence (whole entry): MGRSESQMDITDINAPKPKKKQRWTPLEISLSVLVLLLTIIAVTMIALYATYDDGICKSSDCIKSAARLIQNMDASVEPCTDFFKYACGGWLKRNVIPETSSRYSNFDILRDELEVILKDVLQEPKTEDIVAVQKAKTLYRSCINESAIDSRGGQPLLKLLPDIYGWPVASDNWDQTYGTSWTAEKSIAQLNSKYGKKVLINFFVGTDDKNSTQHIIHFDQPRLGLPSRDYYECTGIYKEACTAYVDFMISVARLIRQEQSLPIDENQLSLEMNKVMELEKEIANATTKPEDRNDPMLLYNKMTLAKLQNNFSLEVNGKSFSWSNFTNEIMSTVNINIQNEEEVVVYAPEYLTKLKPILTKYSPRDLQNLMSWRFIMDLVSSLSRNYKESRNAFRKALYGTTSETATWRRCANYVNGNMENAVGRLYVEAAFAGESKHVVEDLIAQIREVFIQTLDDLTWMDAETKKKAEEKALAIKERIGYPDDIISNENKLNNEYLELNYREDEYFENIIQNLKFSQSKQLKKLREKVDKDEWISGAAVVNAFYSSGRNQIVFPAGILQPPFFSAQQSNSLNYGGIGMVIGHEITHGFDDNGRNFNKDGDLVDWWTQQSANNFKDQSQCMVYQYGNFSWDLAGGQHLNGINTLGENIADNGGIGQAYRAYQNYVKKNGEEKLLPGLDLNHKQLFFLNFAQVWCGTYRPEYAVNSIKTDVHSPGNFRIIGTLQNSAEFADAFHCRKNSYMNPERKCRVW
Procedure, shortened: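 Mice given a single oral dose in 10% ethanol/10% cremophor/80% water; kidneys taken 2 h later and homogenized at 4 °C in 50 mM Tris-HCl pH 7.4. Membrane fraction (100000g) preincubated 5 min at 25 °C with bestatin and captopril, then incubated 10 min with [3H]-D-Ala2-Leu-enkephalin (2 × 10^-8 M). [3H]Tyr-D-Ala-Gly counted; blanks contained 10^-5 M retrothiorphan.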

O=C(NCC(=O)N1[C@@H](c2ccccc2)CC[C@H]1C(=O)O)[C@H](S)Cc1ccccc1
IC50 [1]: 25 nM
IC50 (Neprilysin): 3.2 nM

NCCCCC(S)C(=O)NCC(=O)N1[C@@H](c2ccccc2)CC[C@H]1C(=O)O (some centres not stated)
IC50 [1]: 403 nM
IC50 (Neprilysin): 500 nM

O=C(O)c1ccc(CC(S)C(=O)NCC(=O)N2[C@@H](c3ccccc3O)CC[C@H]2C(=O)O)cc1 (some centres not stated)
IC50 [1]: 5.3 nM
IC50 (Neprilysin): 62 nM

Cc1ccccc1[C@@H]1CCC(C(=O)O)N1C(=O)CNC(=O)[C@@H](S)Cc1ccc(O)cc1 (single isomer, unassigned)
IC50 [1]: 12.5 nM
IC50 (Neprilysin): 5.1 nM

O=C(NCC(=O)N1[C@@H](c2cccc(O)c2)CC[C@H]1C(=O)O)[C@@H](S)Cc1cccc(O)c1
IC50 [1]: 3.2 nM
IC50 (Neprilysin): 4.3 nM

COc1ccccc1[C@H]1CC[C@@H](C(=O)O)N1C(=O)CNC(=O)[C@@H](S)Cc1ccc(O)cc1
IC50 [1]: 4.5 nM
IC50 (Neprilysin): 3.4 nM

CC[C@H](C)C(S)C(=O)NCC(=O)N1[C@@H](c2ccccc2)CC[C@H]1C(=O)O (some centres not stated)
IC50 [1]: 3.7 nM
IC50 (Neprilysin): 50 nM

O=C(NCC(=O)N1[C@@H](c2ccccc2)CC[C@H]1C(=O)O)[C@@H](S)Cc1ccc(O)cc1
IC50 [1]: 4.2 nM
IC50 (Neprilysin): 3.4 nM

Cc1cccc(C2CCC(C(=O)O)N2C(=O)CNC(=O)[C@@H](S)Cc2ccc(O)cc2)c1 (some centres not stated)
IC50 [1]: 3.1 nM
IC50 (Neprilysin): 1.5 nM

Nc1ccc(C[C@H](S)C(=O)NCC(=O)N2[C@@H](c3ccccc3)CC[C@H]2C(=O)O)cc1
IC50 [1]: 3.5 nM
IC50 (Neprilysin): 1.8 nM

Cc1cccc([C@H]2CC[C@@H](C(=O)O)N2C(=O)CNC(=O)[C@@H](S)Cc2ccccc2)c1
IC50 [1]: 6.2 nM
IC50 (Neprilysin): 2.3 nM

Cc1ccccc1C1CC[C@H](C(=O)O)N1C(=O)CNC(=O)[C@@H](S)Cc1ccccc1 (single isomer, unassigned)
IC50 [1]: 112 nM
IC50 (Neprilysin): 25 nM

COc1ccc(C[C@H](S)C(=O)NCC(=O)N2[C@@H](c3ccccc3O)CC[C@H]2C(=O)O)cc1
IC50 [1]: 0.42 nM
IC50 (Neprilysin): 2.2 nM

O=C(NCC(=O)N1[C@@H](c2ccccc2O)CC[C@H]1C(=O)O)[C@@H](S)Cc1ccccc1
IC50 [1]: 0.5 nM
IC50 (Neprilysin): 1 nM

Nc1ccc([C@H]2CC[C@@H](C(=O)O)N2C(=O)CNC(=O)[C@@H](S)Cc2ccc(O)cc2)cc1
IC50 [1]: 23 nM
IC50 (Neprilysin): 26 nM

COc1ccc(C[C@H](S)C(=O)NCC(=O)N2[C@@H](c3ccccc3OC)CC[C@H]2C(=O)O)cc1
IC50 [1]: 2.2 nM
IC50 (Neprilysin): 2.5 nM

O=C(NCC(=O)N1[C@@H](c2ccccc2O)CC[C@H]1C(=O)O)C(S)Cc1ccc(Cl)cc1 (some centres not stated)
IC50 [1]: 0.9 nM
IC50 (Neprilysin): 1.2 nM

O=C(NCC(=O)N1[C@@H](c2cccc(O)c2)CC[C@H]1C(=O)O)C(S)Cc1ccc(F)cc1 (some centres not stated)
IC50 [1]: 3.8 nM
IC50 (Neprilysin): 5.3 nM

Cc1ccccc1[C@@H]1CCC(C(=O)O)N1C(=O)CNC(=O)[C@@H](S)Cc1ccccc1 (single isomer, unassigned; 17)
IC50 [1]: 33 nM
IC50 (Neprilysin): 8.5 nM

Cc1ccccc1[C@@H]1CCC(C(=O)O)N1C(=O)CNC(=O)[C@@H](S)Cc1ccccc1 (single isomer, unassigned; 18)
IC50 [1]: 48 nM
IC50 (Neprilysin): 17 nM

O=C(NCC(=O)N1[C@@H](c2cccc(O)c2)CC[C@H]1C(=O)O)[C@@H](S)Cc1ccccc1
IC50 [1]: 1.5 nM
IC50 (Neprilysin): 2.4 nM

C[C@H](NC(=O)[C@@H](S)Cc1ccccc1)C(=O)N1[C@@H](c2ccccc2)CC[C@H]1C(=O)O
IC50 [1]: 45 nM
IC50 (Neprilysin): 10 nM

O=C(NCC(=O)N1[C@@H](c2ccc(O)cc2)CC[C@H]1C(=O)O)[C@@H](S)Cc1ccc(O)cc1
IC50 [1]: 0.46 nM
inhibition [2]: 25%
IC50 (Neprilysin): 6.36 nM
